Here are results for 25 compounds from ChEMBL document CHEMBL1145034.

Experiment [1] concerns the target T1, Estrogen receptor (Mus musculus) (UniProt O08537+P19785). Briefly: Vaginal activity relative to estradiol (E2). It counts as functional. Summed up:
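Female CD-1 mice ovariectomized; 1 week later, compound instilled intravaginally in 10 μL sesame oil. Vaginal reductase induction measured and compared with 50 pg E2. n = 5–6 per group, at least two separate occasions.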

Experiment [2] addresses T2, Estrogen receptor (Rattus norvegicus) (UniProt P06211+Q62986). Briefly: In vivo uterotropic activity at 100 ug subcutaneous dose in immature rats as ng estradiol dose for equivalent effect. It counts as functional, organism-based. Summed up:
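Immature (22-day) female Sprague–Dawley rats given daily subcutaneous injections in 0.1 mL sesame oil for 3 days, 100 μg total dose; controls received oil. Uteri removed, blotted and weighed on day 4. Compared with 5 ng E2 run concurrently; n = 5, usually 2 separate experiments.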

In experiment [3] the target is T1, Estrogen receptor (Mus musculus). Briefly: In vivo vaginal activity in ovariectomised mice at 50 ng vaginal dose as pg estradiol dose for equivalent effect.
For experiment [4], the target named is Estrogen receptor beta (Homo sapiens) (UniProt Q92731). In words: Binding of […] to human estrogen receptor beta ligand binding domain expressed in Escherichia coli. Summed up:
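Competitive binding against [3H]E2 using lysates of E. coli expressing human ERβ LBD (M214–Q530); incubated overnight at 0–2 °C. Result given as RBA versus E2 (E2 = 100); mean of 3 experiments, each in duplicate.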

The species entered for another experiment is Rattus norvegicus. In words: Hydrolytic activity against esterase with hepatic microsomes relative to E16-1,2. Conditions: Liver.
In experiment [5] the target is T2, Estrogen receptor (Rattus norvegicus). Briefly: Uterotropic activity relative to estradiol (E2). It counts as functional, tissue-based. The conditions noted are these: Uterus. The essentials: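 Immature female Sprague–Dawley rats, 22 days old, injected subcutaneously once a day for 3 days with test steroid in 0.1 mL sesame oil, 100 µg total dose; sesame oil controls; 5 ng E2 total run concurrently as reference. Uteri removed on day 4, blotted and weighed. n = 5, usually 2 separate experiments; activity expressed relative to E2.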

Structures are written as SMILES.

Chain of Estrogen receptor beta (Homo sapiens) (Q92731 whole entry, the tested form may be a part): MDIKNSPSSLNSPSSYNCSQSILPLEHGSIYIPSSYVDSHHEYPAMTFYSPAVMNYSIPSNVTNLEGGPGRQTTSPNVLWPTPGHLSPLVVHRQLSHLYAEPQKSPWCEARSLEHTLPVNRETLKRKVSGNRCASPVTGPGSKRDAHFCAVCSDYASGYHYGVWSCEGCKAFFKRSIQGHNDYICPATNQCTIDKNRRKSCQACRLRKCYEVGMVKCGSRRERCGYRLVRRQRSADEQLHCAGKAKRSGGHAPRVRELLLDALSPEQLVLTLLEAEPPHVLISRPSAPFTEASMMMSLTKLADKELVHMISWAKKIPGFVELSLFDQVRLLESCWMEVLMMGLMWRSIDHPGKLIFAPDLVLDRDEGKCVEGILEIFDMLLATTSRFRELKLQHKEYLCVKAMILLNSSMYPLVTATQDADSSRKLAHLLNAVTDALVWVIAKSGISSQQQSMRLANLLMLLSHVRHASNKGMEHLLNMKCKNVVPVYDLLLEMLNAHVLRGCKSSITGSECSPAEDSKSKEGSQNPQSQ
T1 sequence (O08537 whole entry, looked up): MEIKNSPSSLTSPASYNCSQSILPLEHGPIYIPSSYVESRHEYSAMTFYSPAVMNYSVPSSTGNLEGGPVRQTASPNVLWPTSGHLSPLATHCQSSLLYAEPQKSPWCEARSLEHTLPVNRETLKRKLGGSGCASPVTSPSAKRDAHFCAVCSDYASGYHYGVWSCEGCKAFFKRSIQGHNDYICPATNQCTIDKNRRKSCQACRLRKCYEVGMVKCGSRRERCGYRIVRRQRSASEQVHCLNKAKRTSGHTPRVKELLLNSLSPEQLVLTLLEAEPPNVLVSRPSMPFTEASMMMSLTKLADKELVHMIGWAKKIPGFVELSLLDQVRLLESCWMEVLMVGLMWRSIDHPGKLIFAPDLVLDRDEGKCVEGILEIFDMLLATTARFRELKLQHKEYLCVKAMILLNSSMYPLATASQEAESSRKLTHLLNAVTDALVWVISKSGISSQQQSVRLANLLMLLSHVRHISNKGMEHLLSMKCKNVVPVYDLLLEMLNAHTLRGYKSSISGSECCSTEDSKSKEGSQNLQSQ
T1 sequence (P19785 whole entry, looked up): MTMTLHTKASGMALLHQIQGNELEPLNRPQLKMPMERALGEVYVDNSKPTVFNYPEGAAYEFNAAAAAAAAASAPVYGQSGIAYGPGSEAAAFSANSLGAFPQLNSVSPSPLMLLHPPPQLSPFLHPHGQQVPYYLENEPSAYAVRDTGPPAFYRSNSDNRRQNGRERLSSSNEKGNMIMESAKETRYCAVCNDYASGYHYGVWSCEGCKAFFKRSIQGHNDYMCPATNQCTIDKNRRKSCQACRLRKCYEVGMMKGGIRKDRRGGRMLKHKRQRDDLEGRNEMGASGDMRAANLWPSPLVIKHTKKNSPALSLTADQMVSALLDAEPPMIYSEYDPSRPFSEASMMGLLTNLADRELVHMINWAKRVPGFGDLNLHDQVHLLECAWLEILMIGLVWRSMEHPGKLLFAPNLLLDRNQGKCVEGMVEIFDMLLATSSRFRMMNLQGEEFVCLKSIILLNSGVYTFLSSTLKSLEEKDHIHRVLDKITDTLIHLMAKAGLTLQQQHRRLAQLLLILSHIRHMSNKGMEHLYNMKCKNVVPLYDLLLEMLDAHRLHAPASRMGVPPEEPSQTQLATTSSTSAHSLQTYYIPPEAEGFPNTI

As to `CCOC(=O)[C@H]1C[C@H](O)[C@@]2(C)CC[C@@H]3c4ccc(O)cc4CC[C@H]3[C@H]12`, the Vaginal activity in experiment [1] was 0.42; in experiment [3], 21. Also, in experiment [2], the Uterotropic activity was determined as 0. This compound also gave an Activity in experiment [4] of 7. Further, in the experiment filed under Rattus norvegicus, the RHA was 2.3%.

Compound `CCOC(=O)C[C@H]1C[C@]2(C)[C@@H](O)CC[C@H]2[C@@H]2CCc3cc(O)ccc3[C@@H]12` registered an Activity in experiment [4] of 70. In the experiment filed under Rattus norvegicus, this compound showed an RHA of 152%.

`C[C@]12CC[C@@H]3c4ccc(O)cc4CC[C@H]3[C@@H]1CC[C@@H]2O`: in experiment [4], the Activity worked out at 100.

In the experiment filed under Rattus norvegicus, `CC(C)OC(=O)[C@H]1C[C@H](O)[C@@]2(C)CC[C@@H]3c4ccc(O)cc4CC[C@H]3[C@H]12` showed an RHA of 0.4%.

`CCOC(=O)CC[C@H]1C[C@H](O)[C@@]2(C)CC[C@@H]3c4ccc(O)cc4CC[C@H]3[C@H]12` yielded an RHA in the experiment filed under Rattus norvegicus of 674%.

With `C[C@]12CC[C@@H]3c4ccc(O)cc4CC[C@H]3[C@@H]1[C@@H](C(=O)OCCF)C[C@@H]2O`, in the experiment listed under Rattus norvegicus, the RHA was determined as 4.5%.

Compound `CCCCOC(=O)[C@@H]1Cc2cc(O)ccc2[C@H]2CC[C@]3(C)[C@@H](O)CC[C@H]3[C@@H]21` returned an RHA in the experiment filed under Rattus norvegicus of 0%.

On to `CCCOC(=O)[C@@H]1Cc2cc(O)ccc2[C@H]2CC[C@]3(C)[C@@H](O)CC[C@H]3[C@@H]21`, for which the RHA in the experiment listed under Rattus norvegicus stood at 0%.

Regarding `CCOC(=O)CC[C@H]1C[C@]2(C)[C@@H](O)CC[C@H]2[C@@H]2CCc3cc(O)ccc3[C@@H]12`, the Activity in experiment [4] worked out at 64. The RHA in the experiment listed under Rattus norvegicus came out at 542%.

With `C[C@]12CC[C@@H]3c4ccc(O)cc4CC[C@H]3[C@@H]1C[C@@H](C(=O)OCCF)[C@@H]2O`, the Uterotropic activity was determined as 0.02 in experiment [5] and 2 in experiment [2]. For the same compound, the Vaginal activity in experiment [1] worked out at 0.42; in experiment [3], 21.

`COC(=O)C[C@@H]1Cc2cc(O)ccc2[C@H]2CC[C@]3(C)[C@@H](O)CC[C@H]3[C@H]12`: the RHA in the experiment listed under Rattus norvegicus worked out at 30%.

Regarding `CCOC(=O)[C@@H]1C[C@H]2[C@@H]3CCc4cc(O)ccc4[C@H]3CC[C@]2(C)[C@H]1O`, the Activity in experiment [4] stood at 0.3. The compound also came in with an RHA in the experiment filed under Rattus norvegicus of 100%.

`CCOC(=O)C[C@@H]1Cc2cc(O)ccc2[C@H]2CC[C@]3(C)[C@@H](O)CC[C@H]3[C@H]12`: the RHA in the experiment filed under Rattus norvegicus was found to be 70%.

Consider `CCOC(=O)[C@@H]1Cc2cc(O)ccc2[C@H]2CC[C@]3(C)[C@@H](O)CC[C@H]3[C@@H]21`, for which the Uterotropic activity in experiment [5] stood at 0.04; in experiment [2] it was 4. Also, the Vaginal activity in experiment [1] was 0.44; in experiment [3] it was 22. The compound also returned an Activity in experiment [4] of 9. This compound also displayed an RHA in the experiment listed under Rattus norvegicus of 0%.

`COC(=O)CC[C@H]1C[C@]2(C)[C@@H](O)CC[C@H]2[C@@H]2CCc3cc(O)ccc3[C@@H]12` showed an RHA in the experiment listed under Rattus norvegicus of 64%.

In the experiment filed under Rattus norvegicus, `CCCCOC(=O)[C@H]1C[C@H](O)[C@@]2(C)CC[C@@H]3c4ccc(O)cc4CC[C@H]3[C@H]12` returned an RHA of 7%.

As for `CCOC(=O)C[C@H]1Cc2cc(O)ccc2[C@H]2CC[C@]3(C)[C@@H](O)CC[C@H]3[C@H]12`, the RHA in the experiment listed under Rattus norvegicus was found to be 0%.

`COC(=O)CC[C@H]1C[C@H](O)[C@@]2(C)CC[C@@H]3c4ccc(O)cc4CC[C@H]3[C@H]12` came in with an RHA in the experiment listed under Rattus norvegicus of 248%.

For the compound `CCOC(=O)C[C@H]1C[C@H](O)[C@@]2(C)CC[C@@H]3c4ccc(O)cc4CC[C@H]3[C@H]12`, the RHA in the experiment filed under Rattus norvegicus stood at 71%.

The compound `COC(=O)C[C@H]1C[C@H](O)[C@@]2(C)CC[C@@H]3c4ccc(O)cc4CC[C@H]3[C@H]12` displayed an RHA in the experiment filed under Rattus norvegicus of 31%.

Compound `C[C@]12CC[C@@H]3c4ccc(O)cc4C[C@@H](C(=O)OCCF)[C@H]3[C@@H]1CC[C@@H]2O` showed an RHA in the experiment listed under Rattus norvegicus of 0%.

In the experiment filed under Rattus norvegicus, `CCCOC(=O)[C@H]1C[C@H](O)[C@@]2(C)CC[C@@H]3c4ccc(O)cc4CC[C@H]3[C@H]12` returned an RHA of 7.8%.

`COC(=O)[C@H]1CC(O)[C@@]2(C)CC[C@@H]3c4ccc(O)cc4CC[C@H]3[C@H]12` (stereo partly specified): the Vaginal activity in experiment [1] came to 0.38; in experiment [3] it was 19. Moreover, in experiment [2], the Uterotropic activity worked out at 0. For the same compound, the RHA in the experiment listed under Rattus norvegicus was 1.7%.

For `COC(=O)C[C@H]1C[C@]2(C)[C@@H](O)CC[C@H]2[C@@H]2CCc3cc(O)ccc3[C@@H]12`, the Uterotropic activity in experiment [5] came to 0.07; in experiment [2], 6.5. Further, the Vaginal activity in experiment [1] was 0.42; in experiment [3], 21. In the experiment filed under Rattus norvegicus, this compound registered an RHA of 106%.

Take `COC(=O)[C@@H]1Cc2cc(O)ccc2[C@H]2CC[C@]3(C)[C@@H](O)CC[C@H]3[C@@H]21`: the results for the Uterotropic activity in experiment [5] and in experiment [2] were 0.11 and 10.5, respectively. For the same compound, the Vaginal activity worked out at 1 in experiment [1] and 50 in experiment [3]. Further, the RHA in the experiment listed under Rattus norvegicus stood at 0%.
